Rows were chosen to be rich in hits. Some 2.9% of all compounds tested hit in one or more screens of this group.
DENV2 CPE rescue = inhibitors of DENV2 cytopathic effect, primary screen, cell-based, plate reader, single concentration; DENV2-infected cells, cytopathic effect rescue; CPE inhibition, % at 9.99 µM; actives 1.7% (n = 350,000); in the data active = CPE inhibition above about 20%, passing the limit was not always enough; inconclusive = no clear call, values can overlap the other calls; tested in BHK-21 cells;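 also: 0% = median of neutral control wells and 100% = median of positive control wells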
E-selectin induc = E-selectin induction in HUVECs, primary screen, imaging, HUVEC, immunofluorescence imaging, single point. AID 686992, 2013. P16581. activation, % at 7.58 µM. actives 0.37% (n = 260,000). normalized: neutral wells 0, TNF-alpha wells 100;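 active = mean E-selectin-positive cell signal at least 10% of the positive control, reached in at least 60% of replicates, without over 20% cell loss; inconclusive = no rule given, readout overlaps actives, possibly toxicity-flagged; inactive = the rest, including those meeting only one limit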
Target sequence (P16581 whole entry, looked up): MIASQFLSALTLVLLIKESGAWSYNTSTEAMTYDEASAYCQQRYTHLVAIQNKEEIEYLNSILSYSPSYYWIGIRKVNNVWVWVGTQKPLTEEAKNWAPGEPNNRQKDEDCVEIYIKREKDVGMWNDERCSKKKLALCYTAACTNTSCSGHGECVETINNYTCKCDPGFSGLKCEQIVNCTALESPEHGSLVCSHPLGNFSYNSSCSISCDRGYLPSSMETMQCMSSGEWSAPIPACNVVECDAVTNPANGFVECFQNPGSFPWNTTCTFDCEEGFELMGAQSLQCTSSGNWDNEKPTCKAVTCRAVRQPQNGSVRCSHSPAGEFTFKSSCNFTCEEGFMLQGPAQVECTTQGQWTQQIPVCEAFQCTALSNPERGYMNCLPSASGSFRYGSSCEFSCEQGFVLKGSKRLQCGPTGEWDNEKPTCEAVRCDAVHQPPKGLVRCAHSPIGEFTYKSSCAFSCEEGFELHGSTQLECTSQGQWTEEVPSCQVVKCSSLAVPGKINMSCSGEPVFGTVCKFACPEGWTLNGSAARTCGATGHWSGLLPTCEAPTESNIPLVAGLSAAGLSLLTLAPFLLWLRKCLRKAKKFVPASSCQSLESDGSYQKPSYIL
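Test system: HUVEC | Signal: Immunofluorescence imaging | Read-out: Percent E-selectin-positive cells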
SIRT5 inh = SIRT5 desuccinylase inhibitors, primary screen, biochemical, fluorescence imaging, single point, set 5; NAD-dependent protein deacylase sirtuin-5, mitochondrial (Homo sapiens), Q9NXA8; Purified SirT5, succinyl-peptide AMC, trypsin-coupled fluorescence; inhibition, % at 15 µM; actives 1.1% (n = 330,000); AID 652115, 2013; in the data active = inhibition above about 15%; inconclusive = no clear call, values can overlap the other calls
An asterisk follows results filed as active; ? = inconclusive; · = no result given; ! = a repeat was not active.

SMILES | DENV2 CPE rescue | E-selectin induc | SIRT5 inh
CCCc1nc(NCCCOCC)c2nnn(Cc3ccccc3)c2n1 | 4 | 1 | 17*
CN1CCCCN2[C@H](CO)[C@@H](c3ccc(-c4cccnc4)cc3)[C@H]2C1 | 18 | 0 | 4
CC(C)NC(=O)N(C)C[C@@H]1Oc2c(NC(=O)c3ccc(-c4nccs4)cc3)cccc2C(=O)N([C@H](C)CO)C[C@H]1C | 3 | 91* | 2
O=[N+]([O-])c1ccc(N=Nc2c(Cl)cc(O)cc2Cl)cc1 | -2 | 0 | 2
Cc1cccc(S(=O)(=O)N2C[C@H]3[C@@H](c4ccccc42)[C@@H](CO)N3Cc2cccnc2)c1 | 27* | 0 | 0
O=C(Nc1c(-c2ccccc2)[nH][nH]c1=O)c1cnccn1 | -5 | 0 | -3
COc1cc(OC)cc(C(=O)NC2CCSc3ccccc32)c1 (configuration not stated) | 5 | 1 | -2
COC(=O)C1=C(N)OC2=C(C(=O)CC(C)(C)C2)C1c1ccccc1OC (configuration not stated) | 1 | 1 | -2
O=C(NCc1ccc(F)cc1)[C@H]1[C@H](CO)[C@H]2Cn3c(cccc3=O)[C@@H]1N2CC1CC1 | -1 | 0 | 2
Cc1cc(OC(C)C(=O)NC2CC(C)(C)NC(C)(C)C2)c2c(C)c(C)c(=O)oc2c1 (configuration not stated) | 45* | 0 | -18
COc1ccc(NC(=O)C2(C)Cc3c(-c4ccc(C(N)=O)cc4)ccnc3O2)cc1OC (configuration not stated) | ? | 1 | 18*
C[C@@H]1CN([C@H](C)CO)C(=O)c2cc(NC(=O)CCC(F)(F)F)ccc2O[C@H]1CN(C)S(=O)(=O)c1ccc(F)cc1 | -4 | 0 | 4
COC(=O)C1=C(C)N(Cc2ccc(C)cc2)C(=O)/C1=C\c1cc(OC)c(OC)c(OC)c1 | -1 | 2 | -19
COc1cccc(C2NC(C)(C(=O)O)C3C(=O)N(C(C)C)C(=O)C23)c1O (configuration not stated) | 3 | · | ·
S=C(NCc1ccco1)N1CCC(c2nc3ccccc3o2)CC1 | -1 | 60* | -3
Fc1ccc(CCN2CCN=C2Nc2ccccc2)cc1 | 124* | 0 | ·
Cc1ccccc1S(=O)(=O)N1CC(=O)N2[C@H](CO)[C@H](c3ccc(C#CCC4CCCC4)cc3)[C@@H]2C1 | ? | 0 | 4
C[C@@H]1CN([C@H](C)CO)C(=O)c2cc(NS(=O)(=O)c3ccccc3)ccc2O[C@@H](C)CCCCO[C@H]1CN(C)Cc1ccc(Cl)c(Cl)c1 | 23* | 0 | 4
COc1ccc(/C=N/NC(=O)c2cc(-c3ccc4c(c3)OCO4)n[nH]2)cc1OC | -9 | · | -4
CN1CCN(CCCNc2nc3ccccc3c3nc(-c4ccccc4)nn23)CC1 | 1 | 3 | -5
CC1=C(C(=O)N(C)C)CC(CC(=O)NCC2CCCCC2)C(=O)N1CCC1=CCCCC1 (configuration not stated) | -1 | · | -5
CC(C)CC#Cc1ccc([C@H]2[C@@H](CO)N3CCCCN(C(=O)Nc4ccccc4)C[C@@H]23)cc1 | · | 0 | ·
CN(CC(=O)Nc1cccc(F)c1)C(=O)CNS(=O)(=O)c1ccc(N(C)C)c([N+](=O)[O-])c1 | 89* | -1 | 6
Cc1cc(NC(=O)CSc2nnc3ccc(-c4ccccc4)nn23)no1 | -4 | · | 26*
CCOC(=O)C1=CCN(S(=O)(=O)c2ccccc2F)C1c1cccc(Br)c1 (configuration not stated) | 14 | 1 | -4
SMILES | DENV2 CPE rescue | E-selectin induc | SIRT5 inh
CCN(CC)C(=N)/C(C#N)=N/Nc1ccccc1 | ? | · | 17*
C#Cc1ccc([C@@H]2C=C(C(=O)OCC=C)O[C@H](OCC)[C@H]2CCCO)cc1 | 13 | 0 | -1
CN(C)CCCNC(=O)C[C@H]1C[C@H](C(=O)N2CCOCC2)[C@@]2(C)c3[nH]c4cc(CCC(=O)N(C)C)ccc4c3CCN2C1=O | -7 | 0 | -3
Cc1ccccc1S(=O)(=O)N1CC[C@H]2[C@H](CO)Nc3ccc(C#Cc4ccccc4)cc3[C@H]21 | ? | 0 | 10
C[C@H](CO)N1C[C@H](C)[C@@H](CN(C)Cc2cccc(C(=O)O)c2)Oc2cc(C#CCC3CCCC3)ccc2S1(=O)=O | 3 | · | 16*
C#Cc1ccc([C@H]2C=C(C(=O)OCC=C)O[C@@H](OCC)[C@@H]2CCCO)cc1 | 49*! | 0 | -4
C[C@H]1CN([C@@H](C)CO)C(=O)c2cc(C3=CCCCC3)cnc2O[C@@H]1CN(C)S(C)(=O)=O | · | 0 | ·
Cc1ccc(NC(=O)CN(C)C(=O)c2ccccc2OCc2c(C)noc2C)cc1 | -11 | · | -2
C[C@H]1CN([C@@H](C)CO)C(=O)Cc2cc(NC(=O)C3CC3)ccc2O[C@@H]1CN(C)S(=O)(=O)c1cn(C)cn1 | -7 | 0 | 10
COc1ccc(S(=O)(=O)N(C)C[C@H]2Oc3ccc(NC(=O)CCCN(C)C)cc3C(=O)N([C@H](C)CO)C[C@@H]2C)cc1 | -7 | 6 | -2
CCCNC(=O)C1(C)CCCN(Cc2ccc(Cl)cc2)C1 (configuration not stated) | 1 | · | ·
C[C@@H]1CN([C@H](C)CO)C(=O)c2cccc(NC(=O)C3CCOCC3)c2O[C@@H]1CN(C)Cc1ccc(C(F)(F)F)cc1 | 39* | -13 | -3
CC1(C)CC(=O)C/C(=N/NC(=O)c2ccc(-c3ccccc3)cc2)C1 | 1 | 3 | -2
COc1ccc(C(=O)NCc2nnc(SCC(=O)Nc3ccccc3OC)n2C)cc1 | 7 | · | -2
CC(C)NC(=O)N1CCC(n2nccc2NC(=O)CCOc2ccccc2)CC1 | 6 | 0 | -3
CCCCCCCCN1C(=O)[C@H](CC(=O)NCc2cccs2)C[C@@]2(C(=O)OCC)CCCC=C12 | 0 | · | 7
COc1cccc(-c2ccc([C@H]3[C@@H](CO)N4CCCCN(CC5CCOCC5)C[C@@H]34)cc2)c1 | 2 | · | 3
Cn1c(=O)c2cc(NC(=O)Cc3cccnc3)ccc2n1-c1ccc2ccccc2c1 | -7 | 1 | 1

Assay outcomes (PubChem)
